# From ChEMBL document CHEMBL1125908, “Substituted dihydrobenzopyran and dihydrobenzofuran thiazolidine-2,4-diones as hypoglycemic agents” (1991)
# What was measured:
# 3T3-L1 [1] = assay: In vitro fold stimulation of glucose transporter protein in 3T3-L1 adipocytes at a concentration of 10 uM; type: functional, Mus musculus
# Outline: (§1)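 Differentiated 3T3-L1 adipocytes (days 7–11 after start of differentiation) exposed to compound in DMEM + 10% FBS, 0.1% DMSO final, medium renewed with fresh drug after 24 h, total 48 h. Triton X-100/EDTA/DTT extracts dot-blotted, probed with affinity-purified rabbit anti-GLUT1 (0.5 μg/mL) then 125I goat anti-rabbit IgG, gamma-counted; transporter quantified against basal-extract standard curve, fold over DMSO control.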
# 3T3-L1 [2] = assay: In vitro fold stimulation of glucose transporter protein in 3T3-L1 adipocytes at a concentration of 30 uM; type: functional, Mus musculus; outline: as §1
# [3] = In vitro stimulation of 2-Deoxyglucose uptake in L6 myocytes from rat skeletal myoblasts at a concentration of 10 uM; type: functional
# Outline: (§2)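 Rat L6 myoblasts grown 14 days in MEMalpha + 2% FBS to fuse into myocytes, then serum-depleted 5 h. Uptake of 0.1 mM [1-14C]2-deoxyglucose in Dulbecco's PBS (+Ca, Mg) for 10 min at room temperature, stopped by ice-cold saline washes. Cells dissolved in 0.1 M NaOH and scintillation counted. Reported relative to 1 µM insulin set at 1.0.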
# [4] = In vitro stimulation of 2-Deoxyglucose uptake in L6 myocytes from rat skeletal myoblasts at a concentration of 3 uM; type: functional; outline: as §2
# [5] = In vitro stimulation of 2-Deoxyglucose uptake in L6 myocytes from rat skeletal myoblasts at a concentration of 30 uM; type: functional; outline: as §2
# Mus musculus [6] = assay: In vivo percent glucose normalization in mice at a concentration of 25 mg/kg; type: functional
# Outline: (§3)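 Six- to eight-week-old C57BL/6J-ob/ob mice, acclimated 1 week, bled retroorbitally before treatment. Oral gavage once daily for four days in 0.25% (w/v) methylcellulose in water, unadjusted pH. Bled again 24 h after the fourth dose. Plasma glucose read by hexokinase UV method. Expressed as % normalization: vehicle = 0%, ciglitazone 50 mg/kg = 100%.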
# Mus musculus [7] = assay: Compound was evaluated for in vivo for % glucose normalization in mice at a concentration of 10 mg/kg.; type: functional; outline: as §3
# Mus musculus [8] = assay: Compound was evaluated for in vivo for % glucose normalization in mice at a concentration of 2.5 mg/kg.; type: functional; outline: as §3
# Mus musculus [9] = assay: Compound was evaluated for in vivo for % glucose normalization in mice at a concentration of 5 mg/kg.; type: functional; outline: as §3
SMILES,GT fold stimulation (3T3-L1 [1]),GT fold stimulation (3T3-L1 [2]),2-DG uptake stimulation [3],2-DG uptake stimulation [4],2-DG uptake stimulation [5],Glucose normalisation (Mus musculus [6]) [%],Glucose normalisation (Mus musculus [7]) [%],Glucose normalisation (Mus musculus [8]) [%],Glucose normalisation (Mus musculus [9]) [%]
O=C1NC(=O)C(Cc2ccc3c(c2)CC2(CCCCC2)O3)S1 (centres undefined),1.15,1.36,1.28,0.85,1.62,56,,,
O=C1NC(=O)C(Cc2ccc3c(c2)CCC(Cc2ccccc2)O3)S1 (centres undefined),1.14,1.48,1.29,0.91,1.14,91,70,29,48
O=C1NC(=O)C(Cc2ccc3c(c2)CCC2(CCCCCC2)O3)S1 (centres undefined),0.94,1.12,0.99,1.32,0.43,0,,,
O=C1NC(=O)C(Cc2ccc3c(c2)CCC(CC2CCCCC2)O3)S1 (centres undefined),1.02,1.28,1.55,1.14,0.68,7,,,
O=C1NC(=O)C(Cc2ccc3c(c2)CCC(Cc2ccccc2)(Cc2ccccc2)O3)S1 (centres undefined),1.03,1.23,0.86,0.73,0.44,12,,,
O=C1NC(=O)C(Cc2ccc3c(c2)CCC2(CCCCC2)O3)S1 (centres undefined),0.97,1.2,1.52,0.97,1.22,35,,,
O=C1NC(=O)C(Cc2ccc3c(c2)CCC(C2CCCCC2)O3)S1 (centres undefined),1.03,1.23,2.08,1.28,2.23,69,75,5,65
O=C1NC(=O)C(Cc2ccc3c(c2)CCC(c2ccccc2)O3)S1 (centres undefined),1.05,1.37,0.95,0.78,1.15,70,0,,
COc1ccc(CC2CCc3cc(CC4SC(=O)NC4=O)ccc3O2)cc1 (centres undefined),1.08,1.21,1.15,0.92,0.69,85,68,,10
CC1(C2Cc3cc(CC4SC(=O)NC4=O)ccc3O2)CCCCC1 (centres undefined),1.11,1.22,0.93,0.8,1.67,80,33,,
O=C1NC(=O)C(Cc2ccc3c(c2)CC2(CCCCC2)CO3)S1 (centres undefined),0.8,1.23,1.27,1.15,1.38,68,6,,
O=C1NC(=O)C(Cc2ccc3c(c2)CCC(Cc2ccc(O)cc2)O3)S1 (centres undefined),1.25,1.34,1.24,1.04,1.03,100,55,,
O=C1NC(=O)C(Cc2ccc3c(c2)CC[C@@H](Cc2ccccc2)O3)S1 (some centres undefined),1.13,1.17,0.9,0.77,1.23,73,47,,41
O=C1NC(=O)C(Cc2ccc3c(c2)CC(CC2CCCCC2)O3)S1 (centres undefined),1.14,1.41,1.39,0.88,1.71,19,,,
O=C1NC(=O)C(Cc2ccc3c(c2)CC(Cc2ccccc2)O3)S1 (centres undefined),1.34,1.51,1.11,0.91,1.51,100,95,0,65
O=C1NC(=O)C(Cc2ccc3c(c2)CC(C2CCCCC2)O3)S1 (centres undefined),1.25,1.42,1.85,1.1,1.66,23,,,
O=C1NC(=O)C(Cc2ccc3c(c2)CC[C@H](Cc2ccccc2)O3)S1 (some centres undefined) [ENGLITAZONE],1.13,1.24,0.91,0.77,1.27,88,90,31,73
O=C1NC(=O)C(Cc2ccc3c(c2)CCC2(CCCC2)O3)S1 (centres undefined),0.95,1.1,1.06,0.79,1.18,52,64,0,50
O=C1NC(=O)C(Cc2ccc3c(c2)CC(c2ccccc2)O3)S1 (centres undefined),1.14,1.42,0.99,0.76,1.3,85,6,,
CCC1(CC)CCc2cc(CC3SC(=O)NC3=O)ccc2O1 (centres undefined),1.08,1.21,1.33,1.01,1.38,24,,,
CC1(COc2ccc(CC3SC(=O)NC3=O)cc2)CCCCC1 (centres undefined) [CIGLITAZONE],1.49,1.51,1.02,0.82,0.68,84,52,,
O=C1NC(=O)C(Cc2ccc3c(c2)CCC(Cc2ccc(OCc4ccccc4)cc2)O3)S1 (centres undefined),1.48,1.59,1.53,1.42,1.34,95,100,19,73
O=C1NC(=O)C(Cc2ccc3c(c2)C(c2ccccc2)CO3)S1 (centres undefined),1.13,1.19,1.24,1.05,1.42,32,,,
O=C1NC(=O)C(Cc2ccc3c(c2)C(Cc2ccccc2)CO3)S1 (centres undefined),1.09,1.31,1.25,0.85,1.4,0,,,
O=C1NC(=O)C(Cc2ccc3c(c2)CCC(Cc2ccccn2)O3)S1 (centres undefined),1.48,1.42,0.96,0.76,0.96,74,49,,
